pIC50: −log10 of the molar value. The source made the active and inactive calls. No cut-off for these calls is given here.
Tests used:
[1] = target: T1, Bromodomain-containing protein 4 (Homo sapiens, UniProt O60885); assay: Inhibition of human BRD4 BD2 (342 to 460 residues) at 30 uM preincubated for 30 mins followed by substrate addition measured after 30 mins by TR-FRET assay
HL-60 [2] = assay: Induction of apoptosis in human HL60 cells assessed as early apoptotic cells at 1 uM by annexin V-FITC/propidium iodide staining-based flow cytometric analysis (reference value: 8.23%); assay type: functional
HL-60 [3] = assay: Induction of morphological changes in human HL60 cells at 1 to 10 uM after 24 hrs by Hoechst 33258 staining-based fluorescence microscopy; assay type: functional, cell-based
Procedure, shortened: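 HL-60 cells were cultured with different concentrations and stained with Hoechst 33258. Apoptotic nuclear morphology was examined under an inverted microscope.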

[4] = Downregulation of BRD4 expression in human HL60 cells at 1 to 10 uM after 24 hrs by Western blot method; assay type: functional, cell-based; details: HL-60
Procedure, shortened: (§1)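 HL-60 cells were treated for 24 h. Lysates were then immunoblotted for Bax, Bcl-2, pro-caspase 3, active caspase 3 and Brd4.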

HL-60 [5] = assay: Induction of apoptosis in human HL60 cells assessed as caspase-3 cleavage at 1 to 10 uM after 24 hrs by Western blot method; assay type: functional, cell-based; procedure, shortened: as §1
[6] = Induction of apoptosis in human HL60 cells assessed as upregulation of Bax expression at 1 to 10 uM after 24 hrs by Western blot method; assay type: functional, cell-based; details: HL-60; procedure, shortened: as §1
[7] = target: T1, Bromodomain-containing protein 4; assay: Inhibition of human BRD4 BD2 (342 to 460 residues) at 30 uM preincubated for 30 mins followed by substrate addition measured after 30 mins by TR-FRET assay relative to control
Procedure, shortened: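 BRD4 BD2 percent inhibition was measured at a single concentration of 30, in triplicate, and reported as mean ± SD.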

HL-60 [8] = assay: Induction of apoptosis in human HL60 cells assessed as late apoptotic cells at 1 uM by annexin V-FITC/propidium iodide staining-based flow cytometric analysis (reference value: 6.92%); assay type: functional
HL-60 [9] = assay: Induction of apoptosis in human HL60 cells assessed as late apoptotic cells at 10 uM by annexin V-FITC/propidium iodide staining-based flow cytometric analysis (reference value: 6.92%); assay type: functional
HL-60 [10] = assay: Induction of apoptosis in human HL60 cells assessed as early apoptotic cells at 5 uM by annexin V-FITC/propidium iodide staining-based flow cytometric analysis (reference value: 8.23%); assay type: functional
[11] = Cytotoxicity against human MV4-11 cells assessed as decrease in cell viability after 24 hrs by MTT assay; assay type: functional, cell-based; details: MV4-11, 24 h
HL-60 [12] = assay: Induction of apoptosis in human HL60 cells assessed as viable cells at 10 uM by annexin V-FITC/propidium iodide staining-based flow cytometric analysis (reference value: 84.22%); assay type: functional; details: read-out: Activity
HL-60 [13] = assay: Induction of apoptosis in human HL60 cells assessed as late apoptotic cells at 5 uM by annexin V-FITC/propidium iodide staining-based flow cytometric analysis (reference value: 6.92%); assay type: functional
[14] = target: T1, Bromodomain-containing protein 4; assay: Inhibition of human His-tagged BRD4 BD1 (49 to 170 residues) at 30 uM using H-SGRGK(Ac)GGK(Ac)GLGK-(Ac)GGAK(Ac)RHRK(Biotin)-OH as substrate preincubated for 30 mins followed by substrate addition measured after 30 mins by TR-FRET assay relative to control
Procedure, shortened: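 BRD4 bromodomain 1 was tested using a TR-FRET assay kit. Percent inhibition was measured at a single concentration of 30, in triplicate, and reported as mean ± SD.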

HL-60 [15] = assay: Induction of apoptosis in human HL60 cells assessed as viable cells at 5 uM by annexin V-FITC/propidium iodide staining-based flow cytometric analysis (reference value: 84.22%); assay type: functional; details: read-out: Activity
HL-60 [16] = assay: Induction of apoptosis in human HL60 cells assessed as necrotic cells at 1 uM by annexin V-FITC/propidium iodide staining-based flow cytometric analysis (reference value: 0.13%); assay type: functional
[17] = target: T1, Bromodomain-containing protein 4; assay: Inhibition of human His-tagged BRD4 BD1 (49 to 170 residues) using H-SGRGK(Ac)GGK(Ac)GLGK-(Ac)GGAK(Ac)RHRK(Biotin)-OH as substrate preincubated for 30 mins followed by substrate addition measured after 30 mins by TR-FRET assay
HL-60 [18] = assay: Induction of apoptosis in human HL60 cells assessed as viable cells at 1 uM by annexin V-FITC/propidium iodide staining-based flow cytometric analysis (reference value: 84.22%); assay type: functional; details: read-out: Activity
HL-60 [19] = assay: Induction of apoptosis in human HL60 cells assessed as necrotic cells at 10 uM by annexin V-FITC/propidium iodide staining-based flow cytometric analysis (reference value: 0.13%); assay type: functional
HL-60 [20] = assay: Induction of apoptosis in human HL60 cells assessed as necrotic cells at 5 uM by annexin V-FITC/propidium iodide staining-based flow cytometric analysis (reference value: 0.13%); assay type: functional
HL-60 [21] = assay: Induction of apoptosis in human HL60 cells assessed as downregulation of Bcl-2 expression at 1 to 10 uM after 24 hrs by Western blot method; assay type: functional, cell-based; procedure, shortened: as §1
HL-60 [22] = assay: Induction of apoptosis in human HL60 cells assessed as early apoptotic cells at 10 uM by annexin V-FITC/propidium iodide staining-based flow cytometric analysis (reference value: 8.23%); assay type: functional
[23] = (§2) Cytotoxicity against human U937 cells assessed as decrease in cell viability after 24 hrs by MTT assay; assay type: functional, cell-based; details: U-937, 24 h
U-937 = assay: as §2; assay type: functional, cell-based
HL-60 [24] = assay: (§3) Cytotoxicity against human HL60 cells assessed as decrease in cell viability after 24 hrs by MTT assay; assay type: functional, cell-based
[25] = as §3; assay type: functional, cell-based; details: HL-60, 24 h

O=C1CCN(C(=O)c2cccc(-c3ccccc3)c2)c2ccccc2N1
pIC50 [1]: 4.95
Activity (HL-60 [2]): 10.15%
Activity (HL-60 [3]): Active
Activity [4]: Active
Activity (HL-60 [5]): Active
Activity [6]: Active
inhibition [7]: 54.2%
Activity (HL-60 [8]): 8.32%
Activity (HL-60 [9]): 45.46%
Activity (HL-60 [10]): 21.63%
pIC50 [11]: 5.38
viability at 10 µM (HL-60 [12]): 34.9%
Activity (HL-60 [13]): 32.51%
inhibition [14]: 96.1%
viability at 5 µM (HL-60 [15]): 45%
Activity (HL-60 [16]): 0.11%
pIC50 [17]: 5.90
viability at 1 µM (HL-60 [18]): 81.4%
Activity (HL-60 [19]): 1.96%
Activity (HL-60 [20]): 0.9%
Activity (HL-60 [21]): Active
Activity (HL-60 [22]): 17.73%
pIC50 [23]: < 4.70
Activity (U-937): Dose-dependent effect
Activity (HL-60 [24]): Dose-dependent effect
pIC50 [25]: 5.40

Cc1noc(C)c1NC(=O)c1ccccc1
inhibition [14]: < 20%

COc1cc(OC)c2c(=O)[nH]c(-c3cc(C)c(OCCO)c(C)c3)nc2c1 [APABETALONE]
pIC50 [11]: < 4.70
pIC50 [23]: < 4.70
pIC50 [25]: < 4.70

Cc1sc2c(c1C)C(c1ccc(Cl)cc1)=N[C@@H](CC(=O)OC(C)(C)C)c1nnc(C)n1-2
pIC50 [11]: 5.19
pIC50 [23]: < 4.70
pIC50 [25]: 5.28

Cc1noc(C)c1NC(=O)c1cccnc1
inhibition [14]: 32.6%

COc1cc(C(=O)Nc2c(C)noc2C)cc(-c2ccccc2)c1
pIC50 [1]: < 4.70
inhibition [7]: 36.3%
pIC50 [11]: 4.72
inhibition [14]: 64.5%
pIC50 [17]: 5.08
pIC50 [23]: < 4.70
pIC50 [25]: 4.77

O=C1CCN(C(=O)c2cccnc2)c2ccccc2N1
inhibition [14]: 45.2%

O=C1CCN(C(=O)c2ccc3ccccc3c2)c2ccccc2N1
inhibition [14]: 25.3%

O=C1CCCc2c1ccn2C(=O)c1ccccc1
inhibition [14]: < 20%

CC1C(=O)Nc2ccccc2N1C(=O)c1ccc2ccccc2c1 (stereo not drawn)
inhibition [14]: < 20%

O=C1CCCc2c1ccn2C(=O)c1cccnc1
inhibition [14]: 34.2%

Cc1noc(C)c1NC(=O)c1ccc2ccccc2c1
inhibition [14]: 23.1%

COc1cc(C(=O)N2c3ccccc3NC(=O)C2C)cc(-c2ccccc2)c1 (stereo not drawn)
pIC50 [1]: < 4.70
inhibition [7]: 36.2%
pIC50 [11]: 4.75
inhibition [14]: 88.7%
pIC50 [17]: 5.20
pIC50 [23]: < 4.70
pIC50 [25]: 5.03

COc1ccccc1S(=O)(=O)Nc1ccc2c(c1)CN(C)C(=O)N2
pIC50 [11]: 5.11
pIC50 [23]: < 4.70
pIC50 [25]: 5.66

O=C1CCCc2c1ccn2C(=O)c1cccc(-c2ccccc2)c1
inhibition [14]: 32.1%

CC1C(=O)Nc2ccccc2N1C(=O)c1cccc(-c2ccccc2)c1 (stereo not drawn)
pIC50 [1]: < 4.70
inhibition [7]: 23.1%
pIC50 [11]: 4.88
inhibition [14]: 72.4%
pIC50 [17]: 5.13
pIC50 [23]: < 4.70
pIC50 [25]: 4.94

O=C1CCCc2c1ccn2C(=O)c1ccc2ccccc2c1
inhibition [14]: 23.1%

COc1cc(C(=O)N2CCC(=O)Nc3ccccc32)cc(-c2ccccc2)c1
pIC50 [1]: 5.04
inhibition [7]: 67.1%
pIC50 [11]: 5.02
inhibition [14]: 88.8%
pIC50 [17]: 5.56
pIC50 [23]: 4.74
pIC50 [25]: 5.08

COc1cc(C(=O)n2ccc3c2CCCC3=O)cc(-c2ccccc2)c1
inhibition [14]: 22.8%

CC1C(=O)Nc2ccccc2N1C(=O)c1cccnc1 (stereo not drawn)
inhibition [14]: < 20%

CC1C(=O)Nc2ccccc2N1C(=O)c1ccccc1 (stereo not drawn)
inhibition [14]: < 20%

O=C1CCN(C(=O)c2ccccc2)c2ccccc2N1
inhibition [14]: 32.4%

Cc1noc(C)c1NC(=O)c1cccc(-c2ccccc2)c1
inhibition [14]: 46.2%
